Laboratory results taken from ChEMBL document CHEMBL1138619, “Autotaxin structure-activity relationships revealed through lysophosphatidylcholine analogs” (Bioorg Med Chem, 2009).

Columns and labels:
Format in all cases: cell-based
Parameters in all cases: scale not given: the % may be the effect or the level left
Autotaxin (Homo sapiens) [1] = biological target: Autotaxin (Homo sapiens) (UniProt Q13822); assay: Activity of human autotaxin in human […] cells assessed as effect on enzyme-mediated of FS3 hydrolysis at 0.1 uM
Procedure, shortened: (§1)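 ATX source: serum-free conditioned medium from MDA-MB-435 cells (24-30 h), with 20% ethylene glycol added, concentrated ~10-fold and exchanged into 50 mM Tris pH 7.4. Assay: FS-3 substrate 1 μM final, fatty-acid-free BSA 30 μM, Tris pH 8 buffer with Mg2+, Ca2+, K+ and NaCl. Read fluorescence at ex 485/em 538 nm every 5 min. % inhibition vs vehicle at 1 h, after no-medium background subtraction; mean ± SD, ≥3 wells.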

Autotaxin (Homo sapiens) [2] = biological target: Autotaxin (Homo sapiens) (UniProt Q13822); assay: Activity of human autotaxin in human […] cells assessed as effect on enzyme-mediated of FS3 hydrolysis at 1 uM; procedure, shortened: as §1
Autotaxin (Homo sapiens) [3] = biological target: Autotaxin (Homo sapiens) (UniProt Q13822); assay: Activity of human autotaxin in human […] cells assessed as effect on enzyme-mediated of FS3 hydrolysis at 10 uM; procedure, shortened: as §1

| Activity (Autotaxin (Homo sapiens) [1]) [%] | Activity (Autotaxin (Homo sapiens) [2]) [%] | Activity (Autotaxin (Homo sapiens) [3]) [%] | Compound |
| --- | --- | --- | --- |
| 92 | 55 | 17 | CCCCCCCCC/C=C/CCCCCCCC(=O)OC[C@@H](O)COP(=O)([O-])OCC[N+](C)(C)C |
| 98 | 95 | 87 | CCCCCCCCCCCCOC[C@H](O)COP(=O)([O-])CCC[N+](C)(C)C |
| 90 | 23 | 2 | CCCCCCCCC/C=C/CCCCCCCC(=O)OC[C@@H](O)COP(=O)(O)O |
| 74 | 49 | 5 | CCCCCCCCCCCCCCCCC(=O)OC[C@@H](O)COP(=O)(O)O |
| 94 | 81 | 101 | CCCCCCCCC(=O)OC[C@@H](O)COP(=O)([O-])OCC[N+](C)(C)C |
| 89 | 90 | 75 | CCCCCCCCCCCCCCOP(=O)([O-])NCC[N+](C)(C)C |
| 105 | 59 | 8 | CCCCCCCC/C=C\CCCCCCCCOP(=O)([O-])OCC[N+](C)(C)C |
| 110 | 96 | 44 | CCCCCCCCCCCCCCCCCCP(=O)([O-])OCC[N+](C)(C)C |
| 97 | 94 | 91 | CCCCCCCCCCCCCCCCOP(=O)([O-])CCC[N+](C)(C)C |
| 111 | 99 | 59 | CCCCCCCCCCCCCCCCCCC(=O)OC[C@@H](O)COP(=O)([O-])OCC[N+](C)(C)C |
| 78 | 77 | 68 | CCCCCCCCCCCCCCCCCCOC[C@H](O)COP(=O)([O-])CCC[N+](C)(C)C |
| 104 | 100 | 97 | CCCCCCC(=O)OC[C@@H](O)COP(=O)([O-])OCC[N+](C)(C)C |
| 93 | 89 | 74 | CCCCCCCCC/C=C/CCCCCCCOP(=O)([O-])NCC[N+](C)(C)C |
| 83 | 82 | 72 | CCCCCCCCCCCCCCCCOC[C@@H](O)COP(=O)([O-])CCC[N+](C)(C)C |
| 98 | 85 | 76 | CCCCCCCCCCCCCCOC[C@@H](O)COP(=O)([O-])CCC[N+](C)(C)C |
| 94 | 90 | 71 | CCCCCCCCCCCCCCOP(=O)([O-])CCC[N+](C)(C)C |
| 101 | 101 | 85 | CCCCCCCCCCC(=O)OC[C@@H](O)COP(=O)([O-])OCC[N+](C)(C)C |
| 100 | 89 | 49 | CCCCCCCCCCCCCCCCCOC[C@@H](O)COP(=O)([O-])OCC[N+](C)(C)C |

| Activity (Autotaxin (Homo sapiens) [1]) [%] | Activity (Autotaxin (Homo sapiens) [2]) [%] | Activity (Autotaxin (Homo sapiens) [3]) [%] | Compound |
| --- | --- | --- | --- |
| 82 | 86 | 76 | CCCCCCCCCCCCCCCCOC[C@H](O)COP(=O)([O-])CCC[N+](C)(C)C |
| 97 | 96 | 89 | CCCCCCCCCCOC[C@H](O)COP(=O)([O-])CCC[N+](C)(C)C |
| 97 | 95 | 80 | CCCCCCCCCCCCCCOC[C@H](O)COP(=O)([O-])CCC[N+](C)(C)C |
| 72 | 80 | 36 | CCCCCCCCCCCCCCC(=O)OC[C@@H](O)COP(=O)([O-])OCC[N+](C)(C)C |
| 114 | 113 | 92 | CCCCCCCCCCCCCCCCOP(=O)([O-])OCC[N+](C)(C)C |
| 101 | 100 | 79 | CCCCCCCC/C=C\CCCCCCCCOP(=O)(O)OCC[N+](C)(C)C |
| 110 | 112 | 91 | CCCCCCCCCCCCCCOP(=O)([O-])OCC[N+](C)(C)C |
| 89 | 74 | 36 | CCCCCCCCCCCCCCCCCCC(=O)OC[C@@H](O)COP(=O)(O)O |
| 114 | 116 | 102 | CCCCCCCCCCCCCCCCCCOP(=O)([O-])OCC[N+](C)(C)C |
| 86 | 74 | 29 | CCCCCCCCCCCCCCCCCCOP(=O)([O-])NCC[N+](C)(C)C |
| 101 | 95 | 103 | CCCCCCCCCCOC[C@@H](O)COP(=O)([O-])CCC[N+](C)(C)C |
| 92 | 86 | 44 | CCCCCCCCCCCCCCCCCCCOC[C@@H](O)COP(=O)([O-])OCC[N+](C)(C)C |
| 81 | 89 | 76 | CCCCCCCCCCCCCCCCCCOC[C@@H](O)COP(=O)([O-])CCC[N+](C)(C)C |
| 102 | 97 | 66 | CCCCCCCCCCCCC(=O)OC[C@@H](O)COP(=O)([O-])OCC[N+](C)(C)C |
| 109 | 89 | 36 | CCCCCCCCCCCCCCCCC(=O)OC[C@@H](O)COP(=O)([O-])OCC[N+](C)(C)C |
| 99 | 96 | 89 | CCCCCCCCCCCCOC[C@@H](O)COP(=O)([O-])CCC[N+](C)(C)C |
| 81 | 81 | 77 | CCCCCCCCCCCCCCCCOP(=O)([O-])NCC[N+](C)(C)C |
